Legend:
[1] = tested on: Human immunodeficiency virus; assay: Inhibitory concentration against protease inhibitor-resistant mutant Human immuno deficiency virus (EP13) was determined in an MT-4 cell line; details: Human immunodeficiency virus 1, MT4
[2] = tested on: Human immunodeficiency virus; assay: Inhibitory concentration against protease inhibitor-resistant mutant Human immuno deficiency virus (D545701) was determined in an MT-4 cell line; details: Human immunodeficiency virus 1, MT4
[3] = tested on: Human immunodeficiency virus; assay: Inhibitory concentration against wild type Human immuno deficiency virus (HXB2) was determined in an MT-4 cell line; type: functional, organism-based; details: Human immunodeficiency virus 1, MT4
Rattus norvegicus [4] = assay: Bioavailability in rats at 1.0 mg/kg iv dose; type: functional, organism-based
Canis lupus familiaris [5] = assay: Half life in dogs at 0.5 mg/kg iv dose; type: functional, organism-based; design: dose 0.5 mg/kg
Rattus norvegicus [6] = assay: Clearance in rats at 1.0 mg/kg iv dose; type: functional, organism-based; design: dose 1 mg/kg
Rattus norvegicus [7] = assay: Half life in rat was determined at a dose 1.0 mg/kg; type: functional, organism-based; design: dose 1 mg/kg
Canis lupus familiaris [8] = assay: Clearance in dogs at 0.5 mg/kg dose; type: functional, organism-based; design: dose 0.5 mg/kg
Canis lupus familiaris [9] = assay: Bioavailability in dog at 0.5 mg/kg dose; type: functional, organism-based
Rattus norvegicus [10] = assay: Bioavailability of the compound in rat was determined; Dose at 1.0 mg/kg; type: functional, organism-based
Canis lupus familiaris [11] = assay: Bioavailability in dog at 0.5 mg/kg dose co-administered with 4.0 mg/kg ritonavir; type: functional, organism-based
Method in brief: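 Ritonavir-boosted bioavailability was calculated as the oral AUC with co-administered ritonavir divided by the IV AUC without ritonavir.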

Canis lupus familiaris [12] = assay: Clearance in dogs at 0.5 mg/kg iv dose; type: functional, organism-based; design: dose 0.5 mg/kg
Canis lupus familiaris [13] = assay: Half life in dogs at 0.5 mg/kg iv dose co-administered with ritonavir 4.0 mg/kg; type: functional, organism-based

| Structure (SMILES) | IC50 [1] | IC50 [2] | IC50 [3] | also measured |
| --- | --- | --- | --- | --- |
| CC(C)CN(C[C@@H](O)[C@H](Cc1ccc(OCCNC(=O)N(C)C)cc1)NC(=O)O[C@H]1CO[C@H]2OCC[C@H]21)S(=O)(=O)c1ccc2c(c1)OCO2 | 9.1 nM | 11 nM | 37 nM | – |
| CNC(=O)NCCOc1ccc(C[C@H](NC(=O)O[C@H]2CO[C@H]3OCC[C@H]32)[C@H](O)CN(CC(C)C)S(=O)(=O)c2ccc3c(c2)OCO3)cc1 | 131 nM | 130 nM | 200 nM | – |
| CNC(=O)NCCCOc1ccc(C[C@H](NC(=O)O[C@H]2CO[C@H]3OCC[C@H]32)[C@H](O)CN(CC(C)C)S(=O)(=O)c2ccc3c(c2)OCO3)cc1 | 56 nM | 43 nM | 119 nM | – |
| CC(=O)NCCCCOc1ccc(C[C@H](NC(=O)O[C@H]2CO[C@H]3OCC[C@H]32)[C@H](O)CN(CC(C)C)S(=O)(=O)c2ccc3c(c2)OCO3)cc1 | 13 nM | 16 nM | 39 nM | – |
| COC(=O)NCCCOc1ccc(C[C@H](NC(=O)O[C@H]2CO[C@H]3OCC[C@H]32)[C@H](O)CN(CC(C)C)S(=O)(=O)c2ccc3c(c2)OCO3)cc1 | 2.6 nM | 7.1 nM | 2.8 nM | bioavailability (Rattus norvegicus [4]): 3%; T1/2 (Canis lupus familiaris [5]): 66 min; CL (mL.min-1.kg-1) (Rattus norvegicus [6]): 0.717; T1/2 (Rattus norvegicus [7]): 12 min; CL (mL.min-1.kg-1) (Canis lupus familiaris [8]): 0.5; bioavailability (Canis lupus familiaris [9]): 1% |
| CC(=O)NCCOc1ccc(C[C@H](NC(=O)O[C@H]2CO[C@H]3OCC[C@H]32)[C@H](O)CN(CC(C)C)S(=O)(=O)c2ccc3c(c2)OCO3)cc1 | 52 nM | 53 nM | 140 nM | – |
| CC(=O)NCCCOc1ccc(C[C@H](NC(=O)O[C@H]2CO[C@H]3OCC[C@H]32)[C@H](O)CN(CC(C)C)S(=O)(=O)c2ccc3c(c2)OCO3)cc1 | 18 nM | 20 nM | 57 nM | – |
| CC(C)CN(C[C@@H](O)[C@H](Cc1ccccc1)NC(=O)O[C@H]1CCOC1)S(=O)(=O)c1ccc(N)cc1 [AMPRENAVIR] | 440 nM | > 1000 nM | 130 nM | – |
| Cc1cccc(C)c1OCC(=O)N[C@@H](Cc1ccccc1)[C@@H](O)C[C@H](Cc1ccccc1)NC(=O)[C@H](C(C)C)N1CCCNC1=O [LOPINAVIR] | 400 nM | > 1000 nM | 40 nM | – |
| CC(C)CN(C[C@@H](O)[C@H](Cc1ccc(OCCCCN)cc1)NC(=O)O[C@H]1CO[C@H]2OCC[C@H]21)S(=O)(=O)c1ccc2c(c1)OCO2 | 14 nM | 28 nM | 15 nM | – |
| CC(C)CN(C[C@@H](O)[C@H](Cc1ccc(OCCNS(C)(=O)=O)cc1)NC(=O)O[C@H]1CO[C@H]2OCC[C@H]21)S(=O)(=O)c1ccc2c(c1)OCO2 | 9.1 nM | 20 nM | 62 nM | – |
| CC(C)CN(C[C@@H](O)[C@H](Cc1ccc(OCCCNC(=O)N(C)C)cc1)NC(=O)O[C@H]1CO[C@H]2OCC[C@H]21)S(=O)(=O)c1ccc2c(c1)OCO2 | 11 nM | 11 nM | 25 nM | – |
| CC(C)CN(C[C@@H](O)[C@H](Cc1ccc(OCCCCNS(C)(=O)=O)cc1)NC(=O)O[C@H]1CO[C@H]2OCC[C@H]21)S(=O)(=O)c1ccc2c(c1)OCO2 | 5.9 nM | 9.2 nM | 15 nM | – |
| COC(=O)NCCCCOc1ccc(C[C@H](NC(=O)O[C@H]2CO[C@H]3OCC[C@H]32)[C@H](O)CN(CC(C)C)S(=O)(=O)c2ccc3c(c2)OCO3)cc1 | 2.6 nM | 6.6 nM | 2.6 nM | – |
| CC(C)CN(C[C@@H](O)[C@H](Cc1ccc(OCCN)cc1)NC(=O)O[C@H]1CO[C@H]2OCC[C@H]21)S(=O)(=O)c1ccc2c(c1)OCO2 | 150 nM | 130 nM | 180 nM | – |
| Cc1c(O)cccc1C(=O)N[C@@H](CSc1ccccc1)[C@H](O)CN1C[C@H]2CCCC[C@H]2C[C@H]1C(=O)NC(C)(C)C [NELFINAVIR] | 450 nM | > 1000 nM | 320 nM | – |
| COC(=O)NCCCCC(C)(C)CN(C[C@@H](O)[C@H](Cc1ccccc1)NC(=O)O[C@H]1CO[C@H]2OCC[C@H]21)S(=O)(=O)c1ccc2c(c1)OCO2 | 19 nM | 15 nM | 2.2 nM | – |
| CC(C)CN(C[C@@H](O)[C@H](Cc1ccc(OCCCN)cc1)NC(=O)O[C@H]1CO[C@H]2OCC[C@H]21)S(=O)(=O)c1ccc2c(c1)OCO2 | 50 nM | 65 nM | 67 nM | – |
| CC(C)CN(C[C@@H](O)[C@H](Cc1ccc(OCCCCNC(=O)N(C)C)cc1)NC(=O)O[C@H]1CO[C@H]2OCC[C@H]21)S(=O)(=O)c1ccc2c(c1)OCO2 | 22 nM | 32 nM | 65 nM | – |
| CC(C)(C)NC(=O)[C@@H]1CN(Cc2cccnc2)CCN1C[C@@H](O)C[C@@H](Cc1ccccc1)C(=O)N[C@H]1c2ccccc2C[C@H]1O [INDINAVIR] | 330 nM | 440 nM | 50 nM | – |
| CNC(=O)NCCCCOc1ccc(C[C@H](NC(=O)O[C@H]2CO[C@H]3OCC[C@H]32)[C@H](O)CN(CC(C)C)S(=O)(=O)c2ccc3c(c2)OCO3)cc1 | 26 nM | 22 nM | 60 nM | – |
| COC(=O)NCCOc1ccc(C[C@H](NC(=O)O[C@H]2CO[C@H]3OCC[C@H]32)[C@H](O)CN(CC(C)C)S(=O)(=O)c2ccc3c(c2)OCO3)cc1 | 2.9 nM | 7.1 nM | 3 nM | bioavailability (Rattus norvegicus [10]): 1%; CL (mL.min-1.kg-1) (Rattus norvegicus [6]): 0.917; bioavailability (Canis lupus familiaris [11]): 33%; T1/2 (Rattus norvegicus [7]): 96 min; CL (mL.min-1.kg-1) (Canis lupus familiaris [12]): 1.13; bioavailability (Canis lupus familiaris [9]): 0%; T1/2 (Canis lupus familiaris [13]): 36 min |
| CC(C)CN(C[C@@H](O)[C@H](Cc1ccc(OCCCNS(C)(=O)=O)cc1)NC(=O)O[C@H]1CO[C@H]2OCC[C@H]21)S(=O)(=O)c1ccc2c(c1)OCO2 | 20 nM | 21 nM | 41 nM | – |
| COC(=O)N[C@H](C(=O)N[C@@H](Cc1ccccc1)[C@@H](O)CN(Cc1ccc(-c2ccccn2)cc1)NC(=O)[C@@H](NC(=O)OC)C(C)(C)C)C(C)(C)C [ATAZANAVIR] | 93 nM | 70 nM | 25 nM | – |

— ChEMBL document CHEMBL1140366, “Novel P1 chain-extended HIV protease inhibitors possessing potent anti-HIV activity and remarkable inverse antiviral resistance profiles” (Bioorg Med Chem Lett, 2005)
